# Laboratory results reported in ChEMBL document CHEMBL4477171, “Identification of PTP1B and α-Glucosidase Inhibitory Serrulatanes from Eremophila spp. by Combined use of Dual High-Resolution PTP1B and α-Glucosidase Inhibition Profiling and HPLC-HRMS-SPE-NMR” (J Nat Prod, 2016).
# Active and inactive are the calls of the source. No cut-off for these calls is given here.
# Test system: Saccharomyces cerevisiae
# Assay: Inhibition of Saccharomyces cerevisiae alpha-glucosidase type-1 pre-incubated for 10 mins before pNPG substrate addition assessed as reduction in p-nitrophenol release
# Outline: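 Dried residues were dissolved in 25% DMSO in 0.1 M phosphate buffer, pH 6.9, at 25 °C. α-Glucosidase was added to 0.25 U/mL final (6.25% DMSO final) and preincubated for 10 min. The reaction was started with pNPG (1.25 mM final). A405 was read every 30 s for 10 min, and inhibition was taken from the cleavage rate relative to the blank.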
row,SMILES,inhibition
1,COc1cc(O)c2c(c1)O[C@H](c1ccc(O)cc1)CC2=O,Active
2,C/C(C=O)=C\CC[C@H](C)[C@@H]1CC[C@@H](C)c2c(O)cc(C(=O)O)cc21,Active

# Other lines, results leading:
row,inhibition,SMILES
1,Active,C/C(=C\CC[C@H](C)[C@@H]1CC[C@@H](C)c2c(O)cc(C(=O)O)cc21)CO
2,Active,C[C@@H](CO)CCC[C@H](C)[C@@H]1CC[C@@H](C)c2c(O)cc(C(=O)O)cc21

# Biological target: T1, Tyrosine-protein phosphatase non-receptor type 1 (Homo sapiens, UniProt P18031)
# T1 sequence (P18031 whole entry): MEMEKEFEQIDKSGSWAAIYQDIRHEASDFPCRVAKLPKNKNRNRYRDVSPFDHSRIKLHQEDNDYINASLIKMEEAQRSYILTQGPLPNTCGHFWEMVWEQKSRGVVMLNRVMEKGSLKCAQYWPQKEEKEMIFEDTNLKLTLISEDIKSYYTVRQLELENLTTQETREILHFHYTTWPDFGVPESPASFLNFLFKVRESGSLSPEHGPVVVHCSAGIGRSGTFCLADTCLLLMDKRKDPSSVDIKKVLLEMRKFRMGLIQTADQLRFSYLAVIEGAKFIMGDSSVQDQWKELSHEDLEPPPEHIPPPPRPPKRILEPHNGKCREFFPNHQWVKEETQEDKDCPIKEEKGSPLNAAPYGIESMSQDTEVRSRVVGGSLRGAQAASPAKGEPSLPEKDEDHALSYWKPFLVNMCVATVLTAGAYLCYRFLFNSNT
# Assay: Inhibition of GST-tagged human PTP1B expressed in Escherichia coli using pNPP substrate assessed as reduction in p-nitrophenol release
# Outline: (§1)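 Compounds were dissolved in MeOH as dilution series, dispensed in triplicate and dried. Residues were taken up in DMSO in 50 mM Tris/50 mM bis-Tris buffer with 100 mM NaCl, pH 7.0, at 25 °C. Final conditions were 10% DMSO, 1 mM EDTA, 0.5 mM pNPP and 2 mM DTT. After a 10 min preincubation, recombinant human PTP1B (0.05 μg/well) was added to start the reaction. A405 was read every 30 s for 10 min. Inhibition was calculated from the rate slope against the blank, and IC50 from dose–response curves.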
row,IC50 [µM],SMILES
1,3.5 to 7.6,O=C1c2c(O)cc(O)c3c2[C@@H]2[C@@H](c4ccccc4O[C@H]2c2cccc(O)c2-3)[C@H]1O [OHIOENSIN G]
2,1.5,CC1=CCC[C@H]2[C@@H](C)[C@@](C)(CC3=C(O)C(=O)C=C(CCCS(=O)(=O)O)C3=O)CC[C@]12C
3,3.5 to 7.6,O=C1C[C@@H]2c3ccccc3O[C@H]3c4cc(O)ccc4-c4c(O)cc(O)c1c4[C@H]23 [OHIOENSIN A]
4,5.5,OC[C@H]1O[C@@H](O[C@@H]2c3ccccc3[C@H](O)C[C@H]2O)[C@H](O)[C@@H](O)[C@@H]1O
5,3.5 to 7.6,O=C1C[C@]2(O)c3ccccc3O[C@H]3c4cc(O)ccc4-c4c(O)cc(O)c1c4[C@@H]32 [OHIOENSIN F]
6,7.8,C=C(CCC=C(C)C)[C@H]1CC[C@]2(C)CCCC(=C)[C@H]2C1 [LOBOPHYTUMIN C]
7,3.5 to 7.6,COc1cc(O)c2c3c1-c1ccc(O)cc1[C@@H]1Oc4ccccc4[C@@H](CC2=O)[C@@H]31
8,5.9,C=C1CC[C@@H]2[C@H]1[C@H]1[C@@H](C(C)CC(=O)C=C(C)C)CC[C@]12C (stereo partly specified)

# Biological target: T2, Tyrosine-protein phosphatase non-receptor type 1 (Homo sapiens) (UniProt P18031)
# T2 sequence (whole entry): T1 sequence (P18031 whole entry)
# Assay: (§2) Inhibition of recombinant human PTP1B preincubated for 10 mins followed by protein addition using pNPP substrate
# Outline: as §1
row,inhibition,SMILES
1,Active,C[C@H](CCC[C@H](C)[C@@H]1CC[C@@H](C)c2c1cc(C(=O)O)c(O)c2O)COC(=O)/C=C/c1ccc(O)c(O)c1
2,Active,C[C@H](CCC[C@H](C)[C@@H]1CC[C@@H](C)c2c(O)cc(C(=O)O)cc21)COC(=O)CCc1ccccc1
3,Active,COc1cc(/C=C/C(=O)OC[C@H](C)CCC[C@H](C)[C@@H]2CC[C@@H](C)c3c2cc(C(=O)O)c(O)c3O)ccc1O
4,Active,CC(C)=CCC[C@H](C)[C@@H]1CC[C@@H](C)c2c1cc(C(=O)O)c(O)c2O
5,Active,CC(C)=CCC(=O)OC[C@H](C)CCC[C@H](C)[C@@H]1CC[C@@H](C)c2c(O)cc(C(=O)O)cc21

# Biological target: T1, Tyrosine-protein phosphatase non-receptor type 1
# Assay: as §2
# Outline: as §1
row,IC50 [µM],SMILES
1,3.44,CC(C)CC(=O)OC[C@H](C)CCC[C@H](C)[C@@H]1CC[C@@H](C)c2c1cc(C(=O)O)c(O)c2O
2,7.67,CCCC(=O)OC[C@H](C)CCC[C@H](C)[C@@H]1CC[C@@H](C)c2c1cc(C(=O)O)c(O)c2O
3,1260,C[C@@H](CO)CCC[C@H](C)[C@@H]1CC[C@@H](C)c2c1cc(C(=O)O)c(O)c2O
4,6.27,C[C@H](CCC[C@H](C)[C@@H]1CC[C@@H](C)c2c(O)cc(C(=O)O)cc21)COC(=O)/C=C/c1ccccc1
